Measured values: ChEMBL document CHEMBL4177552, “Synthesis and hyperpolarisation of eNOS substrates for quantification of NO production by 1H NMR spectroscopy” (Bioorg Med Chem, 2017)
Where a SMILES comes first, the peptide text is derived from it.

Columns and labels:
[1] = biological target: T1, Nitric oxide synthase 3 (Bos taurus) (UniProt P29473); test: Substrate activity at recombinant bovine eNOS assessed as enzyme mediated nitrite production after 40 mins by Griess reagent base LDH assay
T1 sequence (whole entry): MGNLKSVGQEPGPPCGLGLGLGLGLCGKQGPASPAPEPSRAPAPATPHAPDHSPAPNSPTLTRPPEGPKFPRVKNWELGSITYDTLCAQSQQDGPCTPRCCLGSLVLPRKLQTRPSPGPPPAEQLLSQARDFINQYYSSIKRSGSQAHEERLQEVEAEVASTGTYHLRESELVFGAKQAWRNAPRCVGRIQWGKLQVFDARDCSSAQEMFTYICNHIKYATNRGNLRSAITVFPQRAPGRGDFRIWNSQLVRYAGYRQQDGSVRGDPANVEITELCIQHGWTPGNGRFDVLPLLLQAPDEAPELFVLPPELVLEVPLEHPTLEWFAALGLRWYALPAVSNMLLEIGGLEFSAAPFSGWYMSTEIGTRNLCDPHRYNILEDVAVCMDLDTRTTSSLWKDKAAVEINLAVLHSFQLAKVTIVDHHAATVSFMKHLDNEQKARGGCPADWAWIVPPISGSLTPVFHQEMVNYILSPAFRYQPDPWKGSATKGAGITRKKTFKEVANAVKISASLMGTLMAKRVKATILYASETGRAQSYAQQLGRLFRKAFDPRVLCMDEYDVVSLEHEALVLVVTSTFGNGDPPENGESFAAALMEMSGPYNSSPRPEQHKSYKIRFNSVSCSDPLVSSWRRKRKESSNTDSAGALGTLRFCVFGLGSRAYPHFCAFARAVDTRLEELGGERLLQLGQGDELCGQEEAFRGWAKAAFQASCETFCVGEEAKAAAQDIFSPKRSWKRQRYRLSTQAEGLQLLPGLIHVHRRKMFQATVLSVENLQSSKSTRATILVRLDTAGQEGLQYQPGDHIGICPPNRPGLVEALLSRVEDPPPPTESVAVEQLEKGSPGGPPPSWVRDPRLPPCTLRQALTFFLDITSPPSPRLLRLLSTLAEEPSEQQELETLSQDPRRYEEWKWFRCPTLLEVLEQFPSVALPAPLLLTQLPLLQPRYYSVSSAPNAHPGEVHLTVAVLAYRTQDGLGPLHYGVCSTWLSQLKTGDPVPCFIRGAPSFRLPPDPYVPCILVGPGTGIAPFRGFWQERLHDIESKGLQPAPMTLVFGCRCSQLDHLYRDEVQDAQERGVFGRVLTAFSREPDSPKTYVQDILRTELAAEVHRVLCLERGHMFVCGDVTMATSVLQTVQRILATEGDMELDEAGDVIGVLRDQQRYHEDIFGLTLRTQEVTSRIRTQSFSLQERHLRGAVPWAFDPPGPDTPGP
Procedure, shortened: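 Run for 40 min alongside an l-arginine positive control and a negative control. Stopped with ice-cold 20 mM HEPES pH 5.5, 2 mM EDTA, 2 mM EGTA. NO-derived nitrite quantified by Griess colorimetry (nitrate/nitrite LDH method).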

[2] = Drug metabolism is PBS buffer assessed as compound conversion after 3 hrs by 1H NMR spectroscopy

Row | Structure (SMILES) | Activity [1] | degraded at 3 h [2]
1 | N=C(N)NCCC[C@H](N)C(=O)Nc1ccncc1 | 22 µM | 41%
2 | CC(NC(=O)[C@@H](N)CCCNC(=N)N)c1cccnc1 (stereo partly drawn) | 26 µM | –
3 | CN(Cc1ccncc1)C(=O)[C@@H](N)CCCNC(=N)N | 21 µM | –
4 | CC(=O)N[C@@H](CCCN/C(N)=N/O)C(=O)NCc1ccncc1 | 27 µM | –
5 | N/C(=N\O)NCCC[C@H](N)C(=O)NCc1ccncc1 | 26 µM | –
6 | CN(Cc1cccnc1)C(=O)[C@@H](N)CCCNC(=N)N | 23 µM | –
7 | N/C(=N\O)NCCCCC(=O)NCc1ccncc1 | 29 µM | –
8 | N=C(N)NCCC[C@H](N)C(=O)N[C@@H](Cc1cccnc1)C(=O)O (HELM PEPTIDE1{R.[O=C(O)[C@H](Cc1cccnc1)N[*:1]]}$$$$V2.0) | 38 µM | –
9 | N=C(N)NCCC[C@H](N)C(=O)O | 25 µM | –
10 | CC(NC(=O)[C@@H](N)CCCNC(=N)N)c1ccncc1 (stereo partly drawn) | 20 µM | –
11 | N=C(N)NCCC[C@H](N)C(=O)NCc1cccnc1 | 22 µM | –
12 | N=C(N)NCCC[C@H](N)C(=O)NCc1ccncc1 | 48 µM | –
